Measured values: ChEMBL document CHEMBL3272018, “Synthesis of aziridinylallylaminophosphine oxides and sulfides as potential adjuvant cancer chemotherapeutic agents” (J Med Chem, 1976)
Activity calls are given as the source filed them. The rule behind the calls is not given here.

Columns and labels:
W256 [1] = experiment: Antitumor activity against rat Walker 256 cells intramuscularly allografted in rat assessed as tumor growth inhibition at 0.23 mg/kg, qd administered for 5 days relative to control; type: functional; conditions: W256, im, 120 h, route intramuscular, read-out: TGI
Procedure, shortened: (§1)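 Dosed once daily for 5 days. Response is tumor progression in treated (T) versus untreated control (C) animals, expressed as T/C percentage. Host weight change is reported as the average net weight change of the test group minus that of the controls, in grams.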

W256 [2] = experiment: Antitumor activity against rat Walker 256 cells intramuscularly allografted in rat assessed as survival rate at 1 mg/kg, qd administered for 5 days; type: functional, organism-based; parameters: dose 1 mg/kg
Procedure, shortened: (§2)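 Rats bearing Walker 256 carcinoma as a solid tumor; lines 1-8 use a cytoxan-resistant Walker 256 subline. Dosed once daily for 5 days. Treated (T) and untreated control (C) groups are compared, and the response is given as T/C percentage, reflecting increase in survival time. Host weight change is the average weight change of the test group minus that of the controls, in grams.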

Rattus norvegicus [3] = experiment: Toxicity in rat allografted with rat Walker 256 cells intramuscularly assessed as change in body weight at 1 mg/kg, qd administered for 5 days; type: organism-based; parameters: dose 1 mg/kg, route intramuscular; conditions: in vivo, im, 120 h
Procedure, shortened: (§3)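 Walker 256 carcinoma solid-tumour system in rats (parent line, or the line resistant to cytoxan). Dosing was one injection per day for 5 days. Toxicity was taken as the average net body-weight change of the treated group minus the average net weight change of the untreated tumour-bearing controls, in grams.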

[4] = Toxicity in rat allografted with rat Walker 256 cells intramuscularly; type: organism-based
L1210 [5] = experiment: In vivo antitumor activity against mouse L1210 cells in prognostic scoring system assessed as tumor growth inhibition at 1.65 mg/kg administered 3 doses relative to control; type: functional
W256 [6] = experiment: Antitumor activity against rat Walker 256 cells intramuscularly allografted in rat assessed as tumor growth inhibition at 0.95 mg/kg, qd administered for 5 days relative to control; type: functional; conditions: W256, im, 120 h, route intramuscular, read-out: TGI; procedure, shortened: as §1
L1210 [7] = experiment: In vivo antitumor activity against mouse L1210 cells in prognostic scoring system assessed as survival rate at 0.75 mg/kg, qd administered for 15 days; type: functional, organism-based; parameters: dose 0.75 mg/kg
Procedure, shortened: (§4)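 L1210 leukaemia in mice, run as an ascites tumour system. Injections were once daily for 9 or 15 days, or as a single dose. Response is the increase in survival time, given as T/C %, treated over untreated controls; a larger value means more activity. Weight change is the treated-group mean minus the control-group mean, in grams.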

W256 [8] = experiment: Antitumor activity against rat Walker 256 cells intramuscularly allografted in rat assessed as survival rate at 1.9 mg/kg, qd administered for 5 days; type: functional, organism-based; parameters: dose 1.9 mg/kg; procedure, shortened: as §2
L1210 [9] = experiment: In vivo antitumor activity against mouse L1210 cells in prognostic scoring system assessed as […] at 0.37 mg/kg, qd administered for 15 days relative to control; type: functional; conditions: L1210, 360 h, read-out: TGI
W256 [10] = experiment: Antitumor activity against rat Walker 256 cells intramuscularly allografted in rat assessed as survival rate at 0.23 mg/kg, qd administered for 5 days; type: functional, organism-based; parameters: dose 0.23 mg/kg; procedure, shortened: as §2
L1210 [11] = experiment: In vivo antitumor activity against mouse L1210 cells in prognostic scoring system assessed as survival rate at 0.37 mg/kg, qd administered for 15 days; type: functional, organism-based; parameters: dose 0.37 mg/kg; procedure, shortened: as §4
W256 [12] = experiment: Antitumor activity against rat Walker 256 cells intramuscularly allografted in rat assessed as survival rate at 0.47 mg/kg, qd administered for 5 days; type: functional, organism-based; parameters: dose 0.47 mg/kg; procedure, shortened: as §2
W256 [13] = experiment: Antitumor activity against rat Walker 256 cells intramuscularly allografted in rat assessed as tumor growth inhibition; type: functional; conditions: W256, im; procedure, shortened: as §1
[14] = Therapeutic index, ratio of LD50 for rat allografted with rat Walker 256 cells to ED10 for antitumor activity against rat Walker 256 cells intramuscularly allografted in rat; type: cell-based; conditions: read-out: TI
Procedure, shortened: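 Therapeutic index is LD50/ED10 in the Walker 256 solid tumour system. ED10 is the dose giving a 10% tumour weight reduction, with values extrapolated from dose-response data.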

Rattus norvegicus [15] = experiment: Toxicity in rat allografted with rat Walker 256 cells intramuscularly assessed as change in body weight at 0.47 mg/kg, qd administered for 5 days; type: organism-based; parameters: dose 0.47 mg/kg, route intramuscular; conditions: in vivo, im, 120 h; procedure, shortened: as §3
L1210 [16] = experiment: In vivo antitumor activity against mouse L1210 cells in prognostic scoring system assessed as survival rate at 1.5 mg/kg, qd administered for 15 days; type: functional, organism-based; parameters: dose 1.5 mg/kg; procedure, shortened: as §4
W256 [17] = experiment: Antitumor activity against rat Walker 256 cells intramuscularly allografted in rat assessed as survival rate at 0.95 mg/kg, qd administered for 5 days; type: functional, organism-based; parameters: dose 0.95 mg/kg; procedure, shortened: as §2
W256 [18] = experiment: Antitumor activity against rat Walker 256 cells intramuscularly allografted in rat assessed as tumor growth inhibition at 1.9 mg/kg, qd administered for 5 days relative to control; type: functional; conditions: W256, im, 120 h, route intramuscular, read-out: TGI
Procedure, shortened: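 Walker 256 carcinoma grown as a solid tumour in rats, with one injection daily for 5 days. Response is given as T/C %, the treated-group measure over the untreated-control tumour measure; a smaller value means more activity. Host toxicity is the mean net weight change of treated minus control animals, in grams.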

Rattus norvegicus [19] = experiment: Toxicity in rat allografted with rat Walker 256 cells intramuscularly assessed as change in body weight at 0.23 mg/kg, qd administered for 5 days; type: organism-based; parameters: dose 0.23 mg/kg, route intramuscular; conditions: in vivo, im, 120 h; procedure, shortened: as §3
L1210 [20] = experiment: In vivo antitumor activity against mouse L1210 cells in prognostic scoring system assessed as survival rate at 3 mg/kg, qd administered for 15 days; type: functional, organism-based; parameters: dose 3 mg/kg; procedure, shortened: as §4
W256 [21] = experiment: Antitumor activity against rat Walker 256 cells intramuscularly allografted in rat assessed as tumor growth inhibition at 0.47 mg/kg, qd administered for 5 days relative to control; type: functional; conditions: W256, im, 120 h, route intramuscular, read-out: TGI; procedure, shortened: as §1
Musca domestica [22] = experiment: Toxicity in male house fly assessed as lowest dose required to cause complete sterility administered in food; type: organism-based; conditions: in vivo, po
Musca domestica [23] = experiment: Toxicity in male house fly assessed as lowest dose required to cause complete sterility administered in sugar; type: organism-based; conditions: in vivo, po
Rattus norvegicus [24] = experiment: Toxicity in rat allografted with rat Walker 256 cells intramuscularly assessed as change in body weight at 0.95 mg/kg, qd administered for 5 days; type: organism-based; parameters: dose 0.95 mg/kg, route intramuscular; conditions: in vivo, im, 120 h; procedure, shortened: as §3
Rattus norvegicus [25] = experiment: Toxicity in rat allografted with rat Walker 256 cells intramuscularly assessed as change in body weight at 1.9 mg/kg, qd administered for 5 days; type: organism-based; parameters: dose 1.9 mg/kg, route intramuscular; conditions: in vivo, im, 120 h; procedure, shortened: as §3
W256 [26] = experiment: Antitumor activity against rat Walker 256 cells intramuscularly allografted in rat assessed as tumor growth inhibition at 1 mg/kg, qd administered for 5 days relative to control; type: functional; conditions: W256, im, 120 h, route intramuscular, read-out: TGI; procedure, shortened: as §1
L1210 [27] = experiment: In vivo antitumor activity against mouse L1210 cells in prognostic scoring system assessed as tumor growth inhibition at 0.6 mg/kg administered 9 doses relative to control; type: functional
L1210 [28] = experiment: In vivo antitumor activity against mouse L1210 cells in prognostic scoring system assessed as survival rate at 200 mg/kg administered as single dose; type: functional, organism-based; parameters: dose 200 mg/kg; procedure, shortened: as §4
L1210 [29] = experiment: In vivo antitumor activity against mouse L1210 cells in prognostic scoring system assessed as tumor growth inhibition at 400 mg/kg administered as single dose (reference value: 10.9 g); type: functional; procedure, shortened: as §4
Musca domestica [30] = experiment: Toxicity in male house fly at 1% administered in sugar; type: organism-based; conditions: in vivo, po
L1210 [31] = experiment: In vivo antitumor activity against mouse L1210 cells in prognostic scoring system assessed as tumor growth inhibition at 100 mg/kg administered as single dose (reference value: 10.9 g); type: functional; procedure, shortened: as §4
L1210 [32] = experiment: In vivo antitumor activity against mouse L1210 cells in prognostic scoring system assessed as tumor growth inhibition at 200 mg/kg administered as single dose (reference value: 10.9 g); type: functional; procedure, shortened: as §4
L1210 [33] = experiment: In vivo antitumor activity against mouse L1210 cells in prognostic scoring system assessed as survival rate at 400 mg/kg administered as single dose; type: functional, organism-based; parameters: dose 400 mg/kg; procedure, shortened: as §4
L1210 [34] = experiment: In vivo antitumor activity against mouse L1210 cells in prognostic scoring system assessed as survival rate at 100 mg/kg administered as single dose; type: functional, organism-based; parameters: dose 100 mg/kg; procedure, shortened: as §4

C=CCN(CC=C)P(=O)(N1CC1)N1CC1C (stereo not given)
inhibition in vivo at 0.23 mg/kg (W256 [1]): 30% | Activity (W256 [2]): Active | Activity (Rattus norvegicus [3]): -9 g | LD50 [4]: 7 mg/kg | T/C (L1210 [5]): 159% | inhibition in vivo at 0.95 mg/kg (W256 [6]): 0% | Activity (L1210 [7]): Active | Activity (W256 [8]): Active | inhibition in vivo at 0.37 mg/kg (L1210 [9]): 117% | Activity (W256 [10]): Active | Activity (L1210 [11]): Active | Activity (W256 [12]): Active | ED10 (W256 [13]): 0.52 mg/kg | selectivity ratio [14]: 13 | Activity (Rattus norvegicus [15]): 0 g | Activity (L1210 [16]): Active | Activity (W256 [17]): Active | inhibition in vivo at 1.9 mg/kg (W256 [18]): 0% | Activity (Rattus norvegicus [19]): -7 g | Activity (L1210 [20]): Active | inhibition in vivo at 0.47 mg/kg (W256 [21]): 5% | Activity (Musca domestica [22]): 0.1% | Activity (Musca domestica [23]): 0.25% | Activity (Rattus norvegicus [24]): -8 g | Activity (Rattus norvegicus [25]): -13 g | inhibition in vivo at 1 mg/kg (W256 [26]): 2% | T/C (L1210 [27]): 189%

C=CCN(c1ccccc1)P(=O)(N1CC1)N1CC1
LD50 [4]: > 300 mg/kg | Activity (L1210 [28]): Active | Activity (L1210 [29]): 10.5 g | Activity (Musca domestica [30]): Non-toxic | Activity (L1210 [31]): 10.5 g | Activity (L1210 [32]): 10.5 g | Activity (L1210 [33]): Active | Activity (L1210 [34]): Active
